Measurements as given in ChEMBL document CHEMBL4346663, “N-Cinnamoylanthranilates as human TRPA1 modulators: Structure-activity relationships and channel binding sites” (Eur J Med Chem, 2019).
Active and inactive are the calls of the source. The calls are words filed in the database; no cut-off is given here.

How the values were obtained:
Type in all cases: cell-based
[1] = target: T1, Transient receptor potential cation channel subfamily A member 1 (Homo sapiens, UniProt O75762); experiment: Agonist activity at human TRPA1 expressed in CHO cells assessed as increase in calcium influx by Fluo-4-AM dye based fluorescence assay
T1 sequence (O75762 whole entry): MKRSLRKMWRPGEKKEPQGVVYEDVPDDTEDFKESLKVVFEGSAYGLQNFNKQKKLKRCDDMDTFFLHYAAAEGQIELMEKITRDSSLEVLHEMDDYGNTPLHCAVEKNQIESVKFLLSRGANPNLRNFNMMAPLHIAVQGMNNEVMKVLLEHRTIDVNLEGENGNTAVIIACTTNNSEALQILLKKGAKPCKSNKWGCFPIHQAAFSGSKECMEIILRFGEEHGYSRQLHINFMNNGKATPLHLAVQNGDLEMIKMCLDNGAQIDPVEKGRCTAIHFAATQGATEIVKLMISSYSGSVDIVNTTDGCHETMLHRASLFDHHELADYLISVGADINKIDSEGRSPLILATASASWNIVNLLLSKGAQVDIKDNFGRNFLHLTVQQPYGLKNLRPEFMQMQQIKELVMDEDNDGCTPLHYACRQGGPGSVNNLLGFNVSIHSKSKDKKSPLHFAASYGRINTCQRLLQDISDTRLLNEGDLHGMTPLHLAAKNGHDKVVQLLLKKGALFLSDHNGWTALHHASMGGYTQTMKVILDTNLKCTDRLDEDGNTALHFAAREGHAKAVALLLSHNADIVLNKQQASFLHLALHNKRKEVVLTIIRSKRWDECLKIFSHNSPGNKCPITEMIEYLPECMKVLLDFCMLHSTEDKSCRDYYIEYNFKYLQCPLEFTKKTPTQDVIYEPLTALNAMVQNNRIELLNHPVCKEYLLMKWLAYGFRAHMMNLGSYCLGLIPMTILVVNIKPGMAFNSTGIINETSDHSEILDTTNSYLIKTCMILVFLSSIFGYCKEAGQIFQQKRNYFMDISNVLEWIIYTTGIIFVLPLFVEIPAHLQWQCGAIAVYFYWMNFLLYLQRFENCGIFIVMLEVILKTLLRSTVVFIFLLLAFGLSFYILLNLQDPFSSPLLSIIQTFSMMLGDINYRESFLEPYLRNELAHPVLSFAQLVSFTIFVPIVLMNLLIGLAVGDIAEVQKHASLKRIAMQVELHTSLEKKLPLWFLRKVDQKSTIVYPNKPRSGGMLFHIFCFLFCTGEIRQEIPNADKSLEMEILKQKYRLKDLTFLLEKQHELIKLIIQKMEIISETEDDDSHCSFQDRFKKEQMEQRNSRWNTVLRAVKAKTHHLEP

[2] = system: Transient receptor potential cation channel subfamily A member 1 (Homo sapiens), O75762 [F944A]; experiment: Agonist activity at human TRPA1 Phe944Ala mutant expressed in HEK293 cells assessed as Ca2+ influx […] by fluorescence assay
Transient receptor potential cation channel subfamily A member 1 (Homo sapiens), O75762 [F944A], sequence (O75762 whole entry F944A): as the sequence (O75762 whole entry) above, with F944A counted along it
Outline: (§1)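 HEK293 cells stably expressing hTRPA1 point mutants (C621A, F909A or F944A), single-cell cloned under G418 selection. Cells plated on poly-D-lysine for 48 h, loaded with Fluo-4AM 2 µM for 45 min at room temperature. FlexStation read (ex 485/em 538 nm): 20 s baseline, compound added, calcimycin added at 180 s. Response expressed as % calcimycin from ΔRFU, vehicle-subtracted, and compared with wild-type hTRPA1 cells.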

[3] = system: Transient receptor potential cation channel subfamily A member 1 (Homo sapiens), O75762 [C621A]; experiment: Agonist activity at human TRPA1 […] mutant expressed in HEK293 cells assessed as Ca2+ influx […] by fluorescence assay; outline: as §1
Transient receptor potential cation channel subfamily A member 1 (Homo sapiens), O75762 [C621A], sequence (O75762 whole entry C621A): as the sequence (O75762 whole entry) above, with C621A counted along it

[4] = system: Transient receptor potential cation channel subfamily A member 1 (Homo sapiens), O75762 [F909A]; experiment: Agonist activity at human TRPA1 Phe909Ala mutant expressed in HEK293 cells assessed as Ca2+ influx […] fluorescence assay; outline: as §1
Transient receptor potential cation channel subfamily A member 1 (Homo sapiens), O75762 [F909A], sequence (O75762 whole entry F909A): as the sequence (O75762 whole entry) above, with F909A counted along it

[5] = system: Transient receptor potential cation channel subfamily A member 1 (Homo sapiens), O75762 [C621A]; experiment: Agonist activity at human TRPA1 […] mutant expressed in HEK293 cells assessed as Ca2+ influx at 1 uM by fluorescence assay
[6] = system: Transient receptor potential cation channel subfamily A member 1 (Homo sapiens), O75762 [F909A]; experiment: Agonist activity at human TRPA1 Phe909Ala mutant expressed in HEK293 cells assessed as Ca2+ influx at 1 uM by fluorescence assay; outline: as §1
[7] = target: T1, Transient receptor potential cation channel subfamily A member 1; experiment: Agonist activity at human TRPA1 expressed in HEK293 cells assessed as increase in calcium influx by Fluo-4-AM dye based fluorescence assay; conditions: read-out: EC50
Outline: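 Stably transfected hTRPA1- or hTRPM8-HEK293 cells on poly-D-lysine plates for 48 h, loaded with Fluo-4AM (2 µM, 45 min, dark, room temperature), in isotonic HEPES buffer pH 7.4. FlexStation 240 s run: 20 s baseline, compound added, calcimycin added at 180 s. ΔRFU expressed as % calcimycin, DMSO-subtracted. Screening N = 3. Dose-response curves fitted for logEC50 (N = 3 in duplicate or triplicate).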

[8] = target: T1, Transient receptor potential cation channel subfamily A member 1; experiment: Agonist activity at human TRPA1 expressed in HEK293 cells assessed as increase in calcium influx by Fluo-3/acetoxymethyl ester dye based FLIPR analysis
[9] = system: Transient receptor potential cation channel subfamily A member 1 (Homo sapiens), O75762 [F909A]; experiment: Agonist activity at human TRPA1 Phe909Ala mutant expressed in HEK293 cells assessed as Ca2+ influx at 30 uM by fluorescence assay; outline: as §1
[10] = target: T1, Transient receptor potential cation channel subfamily A member 1; experiment: Agonist activity at human TRPA1 expressed in HEK293 cells assessed as increase in calcium influx by Calcium-5 dye based fluorescence assay
[11] = system: Transient receptor potential cation channel subfamily A member 1 (Homo sapiens), O75762 [F944A]; experiment: Agonist activity at human TRPA1 Phe944Ala mutant expressed in HEK293 cells assessed as Ca2+ influx at 30 uM by fluorescence assay; outline: as §1
[12] = system: Transient receptor potential cation channel subfamily A member 1 (Homo sapiens), O75762 [F944A]; experiment: Agonist activity at human TRPA1 Phe944Ala mutant expressed in HEK293 cells assessed as Ca2+ influx at 100 uM by fluorescence assay
Outline: (§2)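 HEK293 cells stably expressing hTRPA1 point mutants, made by FuGENE 6 transfection, G418 (0.5 mg ml-1) selection and single-cell cloning, grown in DMEM with 25 mM HEPES, 10% FBS and geneticin. Ca2+ influx was read by Fluo dye fluorescence at room temperature, with calcimycin added at the end. Response was ΔRFU as % of calcimycin, with the DMSO vehicle subtracted.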

[13] = target: T1, Transient receptor potential cation channel subfamily A member 1; experiment: Agonist activity at human TRPA1 expressed in HEK293 assessed as increase in calcium influx by […]
[14] = system: Transient receptor potential cation channel subfamily A member 1 (Homo sapiens), O75762 [F909A]; experiment: Agonist activity at human TRPA1 Phe909Ala mutant expressed in HEK293 cells assessed as Ca2+ influx at 100 uM by fluorescence assay; outline: as §2
[15] = target: T1, Transient receptor potential cation channel subfamily A member 1; experiment: Agonist activity at human TRPA1 expressed in HEK293 cells assessed as increase in calcium influx by FLIPR analysis
Outline: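 Stably transfected hTRPA1-HEK293 cells plated on poly-D-lysine at 12500 cells per well, grown 48 h, loaded with 2 µM Fluo-4AM for 45 min in the dark at room temperature. Assayed in isotonic HEPES buffer (pH 7.4) on a plate reader, ex 485/em 538 nm. Compound added at 20 s, calcimycin at 180 s. ΔRFU taken as % calcimycin after DMSO subtraction. Three independent experiments.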

[16] = target: Transient receptor potential cation channel subfamily A member 1 (Mus musculus, UniProt Q8BLA8); experiment: Agonist activity at mouse TRPA1 expressed in CHO cells assessed as increase in calcium influx by Fluo-3 based FLIPR analysis
Transient receptor potential cation channel subfamily A member 1 (Mus musculus, UniProt Q8BLA8), sequence (Q8BLA8 whole entry): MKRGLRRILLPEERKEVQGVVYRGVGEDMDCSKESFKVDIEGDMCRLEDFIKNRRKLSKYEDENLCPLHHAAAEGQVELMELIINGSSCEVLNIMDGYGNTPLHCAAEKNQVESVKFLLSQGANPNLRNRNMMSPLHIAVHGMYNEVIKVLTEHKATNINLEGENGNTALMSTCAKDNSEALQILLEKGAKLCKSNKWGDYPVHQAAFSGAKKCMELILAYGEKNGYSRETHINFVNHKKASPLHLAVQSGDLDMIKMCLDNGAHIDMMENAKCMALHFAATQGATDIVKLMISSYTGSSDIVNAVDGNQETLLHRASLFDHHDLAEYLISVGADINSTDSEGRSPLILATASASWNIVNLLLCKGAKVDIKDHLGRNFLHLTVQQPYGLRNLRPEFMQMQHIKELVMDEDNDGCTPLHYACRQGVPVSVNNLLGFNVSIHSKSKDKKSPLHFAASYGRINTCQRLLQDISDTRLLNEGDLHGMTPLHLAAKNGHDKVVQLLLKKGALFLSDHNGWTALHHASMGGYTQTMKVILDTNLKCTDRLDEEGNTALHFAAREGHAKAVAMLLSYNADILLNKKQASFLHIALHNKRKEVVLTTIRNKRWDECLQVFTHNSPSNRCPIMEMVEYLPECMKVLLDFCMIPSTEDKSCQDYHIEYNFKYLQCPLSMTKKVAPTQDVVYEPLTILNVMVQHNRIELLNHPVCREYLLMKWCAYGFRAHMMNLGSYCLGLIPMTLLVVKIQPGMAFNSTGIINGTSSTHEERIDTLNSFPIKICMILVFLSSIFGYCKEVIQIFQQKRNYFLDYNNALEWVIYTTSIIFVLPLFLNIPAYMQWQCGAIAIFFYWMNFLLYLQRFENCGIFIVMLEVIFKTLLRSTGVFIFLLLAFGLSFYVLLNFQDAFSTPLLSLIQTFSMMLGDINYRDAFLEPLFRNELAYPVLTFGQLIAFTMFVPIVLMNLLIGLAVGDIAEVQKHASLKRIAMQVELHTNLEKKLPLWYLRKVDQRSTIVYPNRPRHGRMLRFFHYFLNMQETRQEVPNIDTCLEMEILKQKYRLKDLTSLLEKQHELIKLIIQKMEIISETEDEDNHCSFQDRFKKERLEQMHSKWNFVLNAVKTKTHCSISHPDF

For `CCCN(CCC)S(=O)(=O)c1ccc(C(=O)O)cc1` [PROBENECID], the EC50 [1] was 4200 µM, the Activity [2] was “inactive” and the Activity [3] was “inactive”. For the same compound, the Activity [4] was “Active”.

For `CC(C)=CCC/C(C)=C/CC/C(C)=C/CSc1ccccc1C(=O)O` [SALIRASIB], the Activity [5] was “inactive”, the Activity [6] was “Active” and the EC50 [7] was 0.8 µM. The EC50 [8] was 7 µM.

With `CC(Cc1ccc(O)c(O)c1)C(C)Cc1ccc(O)c(O)c1` (stereo not drawn) [NORDIHYDROGUAIARETIC ACID] the Activity [9] was “Active”, the EC50 [10] was 4.9 µM and the Activity [11] was “inactive”. It also gave an EC50 [7] of 35 µM.

`C=CCc1ccc(O)c(OC)c1` [EUGENOL] was tested, and the Activity [12] was “inactive”, the EC50 [13] was 261 µM and the Activity [14] was “Active”. For the same compound, the EC50 [7] was 168 µM.

For `O=C(O)c1cc([N+](=O)[O-])ccc1NCCCc1ccccc1` [5-NITRO-2-PHENYLPROPYLAMINOBENZOIC ACID [NPPB]], the Activity [5] was “inactive”, the EC50 [15] was 0.32 µM and the Activity [6] was “Active”. The EC50 [7] was 0.6 µM.

For `O=C/C=C/c1ccccc1`, the EC50 [16] was 61 µM, the Activity [9] was “Active” and the EC50 [7] was 9 µM.
